Measurements taken from ChEMBL document CHEMBL1687738, “Effect of Candida glabrata FKS1 and FKS2 mutations on echinocandin sensitivity and kinetics of 1,3-beta-D-glucan synthase: implication for the existing susceptibility breakpoint” (Antimicrob Agents Chemother, 2009).
≈ marks a conversion by molar mass, not a printed value. Starred links: 1 amine or outer side, 2 acyl side, 3 side chain; linkers in the order of their positions; H or OH if unused. Positions of bridges follow the written chain, without caps; N, C: chain ends. Non-standard residues stand in square brackets, D forms with d. Residues, ends and D or L forms follow the SMILES beside them. *: point of attachment. pTerphenylCO(4''-OnC5H11) = CCCCCOc1ccc(-c2ccc(-c3ccc(C(=O)*)cc3)cc2)cc1; Orn(4R-OH,5R-OH) = O=C([C@H](C[C@@H](O)[C@@H](O)N[*:3])N[*:1])[*:2]; hTyr(3S-OH,4S-OH) = N[C@H](C(=O)O)[C@H](O)[C@@H](O)c1ccc(O)cc1; Pro(3S-OH,4S-Me) = C[C@H]1CN[C@H](C(=O)O)[C@H]1O; Hyp = O=C(O)[C@@H]1C[C@@H](O)CN1

Legend:
Nakaseomyces glabratus [1] = experiment: Antifungal activity against Candida glabrata isolate 5847 expressing Fks1p S629P mutant and wild type Fks2p by CLSI method in presence of 50% human serum; format: functional
Outline: (§1)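 Broth microdilution MIC per CLSI M27-A3 in RPMI 1640 supplemented with 50% serum. Caspofungin and micafungin stocks in sterile water; anidulafungin stock in 100% DMSO; stocks kept at −86°C.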

Nakaseomyces glabratus [2] = experiment: Antifungal activity against Candida glabrata isolate 3169 expressing Fks1p D632E mutant and wild type Fks2p by CLSI method in presence of 50% human serum; format: functional; outline: as §1
Nakaseomyces glabratus [3] = experiment: Antifungal activity against Candida glabrata isolate 3830 expressing wild type Fks1p and Fks2p S663P mutant by CLSI method; format: functional
Outline: (§2)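 Broth microdilution MIC per CLSI M27-A3 in RPMI 1640 medium without serum. Caspofungin and micafungin stocks in sterile water; anidulafungin stock in 100% DMSO; stocks kept at −86°C.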

Nakaseomyces glabratus [4] = experiment: Antifungal activity against Candida glabrata isolate 41400 expressing wild type Fks1p and Fks2p D666G mutant by CLSI method; format: functional; outline: as §2
Nakaseomyces glabratus [5] = experiment: Antifungal activity against Candida glabrata isolate 42971 expressing Fks1p D632Y mutant and Fks2p R1377STOP mutant by CLSI method in presence of 50% human serum; format: functional; outline: as §1
1,3-beta-glucan synthase [6] = target: 1,3-beta-glucan synthase (Candida glabrata, UniProt F5BCZ9, W1375L); experiment: Inhibition of Candida glabrata isolate 5416 1,3-beta-D-glucan synthase wild type Fks1p/Fks2p W1375L mutant; design: species or system Nakaseomyces glabratus
Outline: (§3)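 Cells grown in YPD broth at 35°C with vigorous shaking to early stationary phase. Membrane protein extracted and glucan synthase partially purified by product entrapment. Filtration polymerization assay measured [3H]glucose incorporation into product, started by adding enzyme. Echinocandin serial dilutions spanned 0.01–10,000 ng/ml, with 1% DMSO controls for anidulafungin. IC50 from variable-slope sigmoidal fit.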

Nakaseomyces glabratus [7] = experiment: Antifungal activity against Candida glabrata isolate 42031 expressing wild type Fks1p and Fks2p D666E mutant by CLSI method in presence of 50% human serum; format: functional; outline: as §1
Nakaseomyces glabratus [8] = experiment: Antifungal activity against Candida glabrata isolate 42971 expressing Fks1p D632Y mutant and Fks2p R1377STOP mutant by CLSI method; format: functional; outline: as §2
1,3-beta-glucan synthase [9] = target: 1,3-beta-glucan synthase (Candida glabrata, UniProt F5BCZ9, P667T); experiment: Inhibition of Candida glabrata isolate 51916 1,3-beta-D-glucan synthase wild type Fks1p/Fks2p P667T mutant; design: species or system Nakaseomyces glabratus; outline: as §3
[10] = target: 1,3-beta-glucan synthase component FKS1 (Candida glabrata, UniProt E2GKZ4, D632E); experiment: Inhibition of Candida glabrata isolate 3169 1,3-beta-D-glucan synthase Fks1p D632E mutant/wild type Fks2p; design: species or system Nakaseomyces glabratus; outline: as §3
Nakaseomyces glabratus [11] = experiment: Antifungal activity against Candida glabrata isolate 41026 expressing wild type Fks1p and Fks2p F659S mutant by CLSI method in presence of 50% human serum; format: functional; outline: as §1
Nakaseomyces glabratus [12] = experiment: Antifungal activity against Candida glabrata isolate 218 expressing wild type Fks1p and Fks2p by CLSI method; format: functional; outline: as §2
Nakaseomyces glabratus [13] = experiment: Antifungal activity against Candida glabrata isolate 31498 expressing wild type Fks1p and Fks2p F659 deletion mutant by CLSI method; format: functional; outline: as §2
1,3-beta-glucan synthase [14] = target: 1,3-beta-glucan synthase (Candida glabrata, UniProt F5BCZ9, F659S); experiment: Inhibition of Candida glabrata isolate 41026 1,3-beta-D-glucan synthase wild type Fks1p/Fks2p F659S mutant; design: species or system Nakaseomyces glabratus; outline: as §3
Nakaseomyces glabratus [15] = experiment: Antifungal activity against Candida glabrata isolate 3168 expressing wild type Fks1p and Fks2p by CLSI method in presence of 50% human serum; format: functional; outline: as §1
Nakaseomyces glabratus [16] = experiment: Antifungal activity against Candida glabrata isolate 21900 expressing Fks1p D632G mutant and wild type Fks2p by CLSI method; format: functional
Nakaseomyces glabratus [17] = experiment: Antifungal activity against Candida glabrata isolate 42997 expressing Fks1p F625S mutant and wild type Fks2p by CLSI method; format: functional; outline: as §2
1,3-beta-glucan synthase [18] = target: 1,3-beta-glucan synthase (Candida glabrata, UniProt F5BCZ9, F659V); experiment: Inhibition of Candida glabrata isolate 234 1,3-beta-D-glucan synthase wild type Fks1p/Fks2p F659V mutant; design: species or system Nakaseomyces glabratus; outline: as §3
Nakaseomyces glabratus [19] = experiment: Antifungal activity against Candida glabrata ATCC 90030 expressing wild type Fks1p and Fks2p by CLSI method; format: functional
Outline: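 Broth microdilution MIC per CLSI M27-A3 in RPMI 1640 medium, also run in RPMI 1640 with 50% serum. Wild-type control strain. Caspofungin and micafungin dissolved in sterile distilled water and anidulafungin in 100% DMSO; stock solutions stored at −86°C. Geometric means used to compare MICs.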

Nakaseomyces glabratus [20] = experiment: Ratio of IC50 for Candida glabrata wild type 1,3-beta-glucan synthase to IC50 for Candida glabrata 1,3-beta-glucan synthase mutant
Nakaseomyces glabratus [21] = experiment: Antifungal activity against Candida glabrata isolate 41400 expressing wild type Fks1p and Fks2p D666G mutant by CLSI method in presence of 50% human serum; format: functional; outline: as §1
Nakaseomyces glabratus [22] = experiment: Antifungal activity against Candida glabrata isolate 5416 expressing wild type Fks1p and Fks2p W1375L mutant by CLSI method; format: functional; outline: as §2
Nakaseomyces glabratus [23] = experiment: Antifungal activity against Candida glabrata isolate 5847 expressing Fks1p S629P mutant and wild type Fks2p by CLSI method; format: functional; outline: as §2
1,3-beta-glucan synthase [24] = target: 1,3-beta-glucan synthase (Candida glabrata, UniProt F5BCZ9, S663P); experiment: Inhibition of Candida glabrata isolate 3830 1,3-beta-D-glucan synthase wild type Fks1p/Fks2p S663P mutant; design: species or system Nakaseomyces glabratus; outline: as §3
Nakaseomyces glabratus [25] = experiment: Antifungal activity against Candida glabrata isolate 51916 expressing wild type Fks1p and Fks2p P667T mutant by CLSI method; format: functional; outline: as §2
Nakaseomyces glabratus [26] = experiment: Antifungal activity against Candida glabrata isolate 3169 expressing Fks1p D632E mutant and wild type Fks2p by CLSI method; format: functional; outline: as §2
[27] = Inhibition of Candida glabrata isolate 3168 wild type 1,3-beta-D-glucan synthase; design: species or system Nakaseomyces glabratus; outline: as §3
Nakaseomyces glabratus [28] = experiment: Antifungal activity against Candida glabrata isolate 42997 expressing Fks1p F625S mutant and wild type Fks2p by CLSI method in presence of 50% human serum; format: functional; outline: as §1
Nakaseomyces glabratus [29] = experiment: Antifungal activity against Candida glabrata isolate 21900 expressing Fks1p D632G mutant and wild type Fks2p by CLSI method in presence of 50% human serum; format: functional; outline: as §1
Nakaseomyces glabratus [30] = experiment: Antifungal activity against Candida glabrata isolate 31498 expressing wild type Fks1p and Fks2p F659 deletion mutant by CLSI method in presence of 50% human serum; format: functional; outline: as §1
1,3-beta-glucan synthase [31] = target: 1,3-beta-glucan synthase (Candida glabrata, UniProt F5BCZ9, D666E); experiment: Inhibition of Candida glabrata isolate 42031 1,3-beta-D-glucan synthase wild type Fks1p/Fks2p D666E mutant; design: species or system Nakaseomyces glabratus; outline: as §3
[32] = target: 1,3-beta-glucan synthase component FKS1 (Candida glabrata, UniProt E2GKZ4, D632G); experiment: Inhibition of Candida glabrata isolate 21900 1,3-beta-D-glucan synthase Fks1p D632G mutant/wild type Fks2p; design: species or system Nakaseomyces glabratus; outline: as §3
[33] = Inhibition of Candida glabrata isolate 218 wild type 1,3-beta-D-glucan synthase; design: species or system Nakaseomyces glabratus; outline: as §3
Nakaseomyces glabratus [34] = experiment: Antifungal activity against Candida glabrata isolate 218 expressing wild type Fks1p and Fks2p by CLSI method in presence of 50% human serum; format: functional; outline: as §1

Sequence of 1,3-beta-glucan synthase (Candida glabrata, UniProt F5BCZ9, S663P) (F5BCZ9 entry or part of it S663P): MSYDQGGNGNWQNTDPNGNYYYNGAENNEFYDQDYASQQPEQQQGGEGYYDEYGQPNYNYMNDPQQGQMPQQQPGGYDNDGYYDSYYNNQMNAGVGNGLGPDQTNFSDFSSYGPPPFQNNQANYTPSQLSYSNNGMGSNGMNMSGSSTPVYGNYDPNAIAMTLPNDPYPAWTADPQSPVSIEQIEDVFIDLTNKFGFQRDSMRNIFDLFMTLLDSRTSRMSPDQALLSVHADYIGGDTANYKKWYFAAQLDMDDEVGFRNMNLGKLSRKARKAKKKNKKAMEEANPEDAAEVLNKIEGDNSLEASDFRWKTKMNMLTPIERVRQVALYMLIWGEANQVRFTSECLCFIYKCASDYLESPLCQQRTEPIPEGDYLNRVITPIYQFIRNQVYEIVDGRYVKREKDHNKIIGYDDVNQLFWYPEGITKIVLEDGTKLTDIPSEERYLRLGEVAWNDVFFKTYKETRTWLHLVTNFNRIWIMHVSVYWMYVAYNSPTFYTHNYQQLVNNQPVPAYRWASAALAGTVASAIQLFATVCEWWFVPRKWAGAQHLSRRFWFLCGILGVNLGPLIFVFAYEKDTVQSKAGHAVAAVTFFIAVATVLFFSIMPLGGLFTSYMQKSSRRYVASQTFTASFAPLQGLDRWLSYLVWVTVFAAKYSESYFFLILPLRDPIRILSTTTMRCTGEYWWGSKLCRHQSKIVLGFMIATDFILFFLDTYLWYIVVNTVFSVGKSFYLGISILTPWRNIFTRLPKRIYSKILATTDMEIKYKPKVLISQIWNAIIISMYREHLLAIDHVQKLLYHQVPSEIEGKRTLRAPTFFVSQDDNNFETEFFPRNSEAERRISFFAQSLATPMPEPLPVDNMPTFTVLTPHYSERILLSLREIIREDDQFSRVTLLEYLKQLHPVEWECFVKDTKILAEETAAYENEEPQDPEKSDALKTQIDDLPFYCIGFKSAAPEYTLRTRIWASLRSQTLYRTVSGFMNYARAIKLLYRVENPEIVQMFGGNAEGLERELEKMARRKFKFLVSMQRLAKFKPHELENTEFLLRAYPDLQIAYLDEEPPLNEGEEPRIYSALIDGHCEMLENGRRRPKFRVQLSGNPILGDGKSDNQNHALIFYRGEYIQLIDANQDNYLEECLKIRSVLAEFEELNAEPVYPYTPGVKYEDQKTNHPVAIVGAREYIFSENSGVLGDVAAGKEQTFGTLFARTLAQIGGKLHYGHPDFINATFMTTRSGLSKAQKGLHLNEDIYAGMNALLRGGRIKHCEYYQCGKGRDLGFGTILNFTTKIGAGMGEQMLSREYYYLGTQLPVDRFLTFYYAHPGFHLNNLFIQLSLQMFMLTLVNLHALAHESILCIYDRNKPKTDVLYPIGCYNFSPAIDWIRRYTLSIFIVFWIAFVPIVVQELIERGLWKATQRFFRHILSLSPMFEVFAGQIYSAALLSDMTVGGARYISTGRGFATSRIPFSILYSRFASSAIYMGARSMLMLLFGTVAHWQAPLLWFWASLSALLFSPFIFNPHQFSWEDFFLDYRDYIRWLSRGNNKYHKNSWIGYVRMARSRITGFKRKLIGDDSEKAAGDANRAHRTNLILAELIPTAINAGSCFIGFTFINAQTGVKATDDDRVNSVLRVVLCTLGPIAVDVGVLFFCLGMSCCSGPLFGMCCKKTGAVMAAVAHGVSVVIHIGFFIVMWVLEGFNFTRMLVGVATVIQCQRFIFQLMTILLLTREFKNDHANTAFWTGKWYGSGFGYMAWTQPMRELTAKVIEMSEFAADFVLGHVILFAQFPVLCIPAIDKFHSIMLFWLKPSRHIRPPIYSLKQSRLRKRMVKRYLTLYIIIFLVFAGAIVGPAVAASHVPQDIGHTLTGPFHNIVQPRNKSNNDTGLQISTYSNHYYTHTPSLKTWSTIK
Sequence of 1,3-beta-glucan synthase (Candida glabrata, UniProt F5BCZ9, P667T) (F5BCZ9 entry or part of it P667T): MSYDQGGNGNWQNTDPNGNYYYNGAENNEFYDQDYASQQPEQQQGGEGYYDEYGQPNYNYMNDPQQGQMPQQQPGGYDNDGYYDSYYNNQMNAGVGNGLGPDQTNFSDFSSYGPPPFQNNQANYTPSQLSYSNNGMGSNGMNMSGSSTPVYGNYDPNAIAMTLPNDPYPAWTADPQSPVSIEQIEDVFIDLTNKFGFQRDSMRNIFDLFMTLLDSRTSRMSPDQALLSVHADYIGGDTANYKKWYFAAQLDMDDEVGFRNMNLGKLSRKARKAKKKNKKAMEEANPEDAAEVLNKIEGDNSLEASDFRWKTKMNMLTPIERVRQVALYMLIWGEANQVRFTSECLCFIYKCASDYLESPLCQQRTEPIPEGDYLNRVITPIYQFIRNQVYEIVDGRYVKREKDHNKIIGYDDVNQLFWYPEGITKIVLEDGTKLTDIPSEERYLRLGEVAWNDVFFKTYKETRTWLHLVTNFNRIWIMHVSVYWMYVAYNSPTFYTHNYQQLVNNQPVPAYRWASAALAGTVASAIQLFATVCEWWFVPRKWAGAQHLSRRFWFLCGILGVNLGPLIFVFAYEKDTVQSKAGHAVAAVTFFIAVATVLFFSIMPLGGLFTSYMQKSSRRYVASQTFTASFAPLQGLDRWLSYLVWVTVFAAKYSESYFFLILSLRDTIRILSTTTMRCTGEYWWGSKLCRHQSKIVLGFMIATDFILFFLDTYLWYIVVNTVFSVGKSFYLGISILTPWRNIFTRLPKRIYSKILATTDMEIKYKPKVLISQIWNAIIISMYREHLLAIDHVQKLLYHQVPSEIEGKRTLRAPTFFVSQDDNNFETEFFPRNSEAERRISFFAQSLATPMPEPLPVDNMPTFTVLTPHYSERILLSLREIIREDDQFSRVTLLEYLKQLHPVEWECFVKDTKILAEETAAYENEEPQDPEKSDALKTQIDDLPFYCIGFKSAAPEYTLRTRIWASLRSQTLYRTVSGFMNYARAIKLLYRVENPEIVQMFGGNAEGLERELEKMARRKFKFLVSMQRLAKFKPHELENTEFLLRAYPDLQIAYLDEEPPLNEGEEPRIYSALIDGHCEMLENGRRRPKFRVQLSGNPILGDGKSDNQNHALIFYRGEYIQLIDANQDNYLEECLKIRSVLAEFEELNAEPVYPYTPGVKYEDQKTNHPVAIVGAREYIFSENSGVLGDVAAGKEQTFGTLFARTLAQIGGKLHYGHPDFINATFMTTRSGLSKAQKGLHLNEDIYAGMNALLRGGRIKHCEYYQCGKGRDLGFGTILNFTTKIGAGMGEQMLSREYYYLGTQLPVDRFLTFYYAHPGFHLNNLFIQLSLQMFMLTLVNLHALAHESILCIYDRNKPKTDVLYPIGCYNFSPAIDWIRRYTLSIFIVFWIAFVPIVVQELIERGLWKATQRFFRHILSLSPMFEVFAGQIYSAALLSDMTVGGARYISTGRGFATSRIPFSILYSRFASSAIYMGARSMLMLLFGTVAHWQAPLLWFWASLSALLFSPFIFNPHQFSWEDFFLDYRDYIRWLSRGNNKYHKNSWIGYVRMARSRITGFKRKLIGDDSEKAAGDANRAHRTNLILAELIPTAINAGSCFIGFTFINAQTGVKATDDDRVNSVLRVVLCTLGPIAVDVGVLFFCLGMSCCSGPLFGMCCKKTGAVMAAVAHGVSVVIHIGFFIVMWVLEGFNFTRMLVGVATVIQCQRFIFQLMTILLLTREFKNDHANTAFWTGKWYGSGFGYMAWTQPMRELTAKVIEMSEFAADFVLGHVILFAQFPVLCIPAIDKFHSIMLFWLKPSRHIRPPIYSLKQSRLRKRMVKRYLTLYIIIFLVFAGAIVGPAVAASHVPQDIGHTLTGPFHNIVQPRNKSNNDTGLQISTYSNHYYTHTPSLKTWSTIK

SMILES | MIC (Nakaseomyces glabratus [1]) | MIC (Nakaseomyces glabratus [2]) | MIC (Nakaseomyces glabratus [3]) | MIC (Nakaseomyces glabratus [4]) | MIC (Nakaseomyces glabratus [5]) | IC50 (1,3-beta-glucan synthase [6]) | MIC (Nakaseomyces glabratus [7]) | MIC (Nakaseomyces glabratus [8]) | IC50 (1,3-beta-glucan synthase [9]) | IC50 [10] | MIC (Nakaseomyces glabratus [11]) | MIC (Nakaseomyces glabratus [12]) | MIC (Nakaseomyces glabratus [13]) | IC50 (1,3-beta-glucan synthase [14]) | MIC (Nakaseomyces glabratus [15]) | MIC (Nakaseomyces glabratus [16]) | MIC (Nakaseomyces glabratus [17]) | IC50 (1,3-beta-glucan synthase [18]) | MIC (Nakaseomyces glabratus [19]) | Ratio IC50 (Nakaseomyces glabratus [20]) | further results
CCCCCOc1ccc(-c2ccc(-c3ccc(C(=O)N[C@H]4C[C@@H](O)[C@@H](O)NC(=O)[C@@H]5[C@@H](O)[C@@H](C)CN5C(=O)[C@H]([C@@H](C)O)NC(=O)[C@H]([C@H](O)[C@@H](O)c5ccc(O)cc5)NC(=O)[C@@H]5C[C@@H](O)CN5C(=O)[C@H]([C@@H](C)O)NC4=O)cc3)cc2)cc1 [ANIDULAFUNGIN] ({pTerphenylCO(4''-OnC5H11)}-[Orn(4R-OH,5R-OH)]T[Hyp][hTyr(3S-OH,4S-OH)]T[Pro(3S-OH,4S-Me)]; lactam 1-C) | 8 µg/mL | 8 µg/mL | 1 µg/mL (≈ 0.877 µM) | 2 µg/mL (≈ 1.75 µM) | 8 µg/mL | 74.7 nM | 4 µg/mL | 4 µg/mL (≈ 3.51 µM) | 87.3 nM | 133 nM | 16 µg/mL | 0.06 µg/mL (≈ 0.0526 µM) | 2 µg/mL (≈ 1.75 µM) | 753 nM | 0.5 µg/mL | 1 µg/mL (≈ 0.877 µM) | 2 µg/mL (≈ 1.75 µM) | 75.9 nM | 0.06 µg/mL (≈ 0.0526 µM) | 54 | MIC (Nakaseomyces glabratus [21]): 8 µg/mL; MIC (Nakaseomyces glabratus [22]): 0.25 µg/mL (≈ 0.219 µM); MIC (Nakaseomyces glabratus [23]): 4 µg/mL (≈ 3.51 µM); IC50 (1,3-beta-glucan synthase [24]): 3510 nM; MIC (Nakaseomyces glabratus [25]): 1.59 µg/mL (≈ 1.39 µM); MIC (Nakaseomyces glabratus [26]): 2 µg/mL (≈ 1.75 µM); IC50 [27]: 0.00158 µg/mL (≈ 0.00139 µM); MIC (Nakaseomyces glabratus [28]): 8 µg/mL; MIC (Nakaseomyces glabratus [29]): 8 µg/mL; MIC (Nakaseomyces glabratus [30]): 8 µg/mL; IC50 (1,3-beta-glucan synthase [31]): 112 nM; IC50 [32]: 89.3 nM; IC50 [33]: 0.00125 µg/mL (≈ 0.0011 µM); MIC (Nakaseomyces glabratus [34]): 0.5 µg/mL
CC[C@H](C)C[C@H](C)CCCCCCCCC(=O)N[C@H]1C[C@@H](O)[C@@H](NCCN)NC(=O)[C@@H]2[C@@H](O)CCN2C(=O)[C@H]([C@H](O)CCN)NC(=O)[C@H]([C@H](O)[C@@H](O)c2ccc(O)cc2)NC(=O)[C@@H]2C[C@@H](O)CN2C(=O)[C@H]([C@@H](C)O)NC1=O [CASPOFUNGIN] | 8 µg/mL | 8 µg/mL | 16 µg/mL (≈ 14.6 µM) | 4 µg/mL (≈ 3.66 µM) | 8 µg/mL | 556 nM | 8 µg/mL | 8 µg/mL (≈ 7.32 µM) | 152 nM | 772 nM | 16 µg/mL | 0.12 µg/mL (≈ 0.11 µM) | 2 µg/mL (≈ 1.83 µM) | 973 nM | 0.12 µg/mL | 4 µg/mL (≈ 3.66 µM) | 8 µg/mL (≈ 7.32 µM) | 105 nM | 0.06 µg/mL (≈ 0.0549 µM) | 267 | MIC (Nakaseomyces glabratus [21]): 8 µg/mL; MIC (Nakaseomyces glabratus [22]): 4 µg/mL (≈ 3.66 µM); MIC (Nakaseomyces glabratus [23]): 8 µg/mL (≈ 7.32 µM); IC50 (1,3-beta-glucan synthase [24]): 4680 nM; MIC (Nakaseomyces glabratus [25]): 2 µg/mL (≈ 1.83 µM); MIC (Nakaseomyces glabratus [26]): 2.52 µg/mL (≈ 2.3 µM); IC50 [27]: 0.00179 µg/mL (≈ 0.00164 µM); MIC (Nakaseomyces glabratus [28]): 8 µg/mL; MIC (Nakaseomyces glabratus [29]): 16 µg/mL; MIC (Nakaseomyces glabratus [30]): 8 µg/mL; IC50 (1,3-beta-glucan synthase [31]): 236 nM; IC50 [32]: 692 nM; IC50 [33]: 0.00311 µg/mL (≈ 0.00284 µM); MIC (Nakaseomyces glabratus [34]): 0.25 µg/mL
